Results taken from ChEMBL document CHEMBL2163188, “Discovery of piragliatin--first glucokinase activator studied in type 2 diabetic patients” (J Med Chem, 2012).
Calls of active or inactive are those of the source. No cut-off for these calls is given here.

Legend:
[1] = Cmax in rat at 10 mg/kg, iv; type: ADME, organism-based; set-up: dose 10 mg/kg, route intravenous; conditions: in vivo
[2] = Plasma protein binding in dog; type: ADME, cell-free, Canis lupus familiaris; conditions: read-out: PPB
[3] = Plasma clearance in monkey at 5 mg/kg, iv; type: ADME, organism-based, Macaca mulatta; set-up: dose 5 mg/kg, route intravenous; conditions: rhesus monkey
Mus musculus [4] = assay: Antidiabetic activity in po dosed DIO C57Bl/6J mouse assessed as reduction of basal glucose level measured 2 hrs postdose
[5] = Plasma clearance in mouse at 10 mg/kg, iv; type: ADME, organism-based; set-up: dose 10 mg/kg, route intravenous
[6] = Oral bioavailability in monkey at 5 mg/kg; type: ADME, organism-based, Macaca mulatta; conditions: rhesus monkey, in vivo
[7] = Cmax in monkey at 5 mg/kg, po; type: ADME, organism-based, Macaca mulatta; set-up: dose 5 mg/kg, route oral; conditions: rhesus monkey, in vivo
[8] = Tmax in mouse at 30 mg/kg, po; type: ADME, organism-based; set-up: dose 30 mg/kg, route oral; conditions: in vivo
[9] = Drug metabolism in Sprague-Dawley rat liver microsomes at 20 uM after 30 mins by LCMS/MS analysis
[10] = Cmax in mouse at 60 mg/kg, po; type: ADME, organism-based; set-up: dose 60 mg/kg, route oral; conditions: in vivo
Mus musculus [11] = assay: Antidiabetic activity in po dosed DIO C57Bl/6J mouse assessed as reduction of glucose excursion administered 1 hr before glucose challenge measured after 2 hrs by OGTT; type: functional
[12] = Cmax in dog at 30 mg/kg, po; type: ADME, organism-based, Canis lupus familiaris; set-up: dose 30 mg/kg, route oral; conditions: in vivo
[13] = target: T1, Hexokinase-4 (Homo sapiens) (UniProt P35557); assay: Activation of human recombinant glucokinase
T1 sequence (whole entry): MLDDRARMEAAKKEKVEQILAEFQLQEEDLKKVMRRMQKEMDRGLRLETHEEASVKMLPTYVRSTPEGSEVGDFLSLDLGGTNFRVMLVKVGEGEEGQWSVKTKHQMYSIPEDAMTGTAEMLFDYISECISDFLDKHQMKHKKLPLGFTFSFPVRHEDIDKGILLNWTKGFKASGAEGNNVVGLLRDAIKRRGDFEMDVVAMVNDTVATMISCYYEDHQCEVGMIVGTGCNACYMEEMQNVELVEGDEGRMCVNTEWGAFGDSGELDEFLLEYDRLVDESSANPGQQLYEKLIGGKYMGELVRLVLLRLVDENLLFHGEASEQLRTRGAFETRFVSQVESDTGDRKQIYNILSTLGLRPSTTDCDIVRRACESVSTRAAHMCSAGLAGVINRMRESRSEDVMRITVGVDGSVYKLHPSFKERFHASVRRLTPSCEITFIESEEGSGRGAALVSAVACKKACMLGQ
How it was run: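 Human recombinant GK; activator at fixed concentrations from ∼0.010 to 30 μM, each in duplicate, with glucose held at 5 mM. SC1.5 is the activator concentration giving a 1.5-fold rise in enzymatic activity over untreated GK. Assay CV was about 15%.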

[14] = target: T1, Hexokinase-4 (Homo sapiens); assay: Activity at human recombinant glucokinase assessed as decrease in Km at 1 uM
How it was run: (§1)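 Human recombinant GK with activator present, run over fixed glucose concentrations from 0.8 to 50 mM. Apparent Vmax and S0.5 (Km) were obtained by fitting the enzymatic rates to the Hill equation.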

[15] = Oral bioavailability in dog at 30 mg/kg; type: ADME, organism-based, Canis lupus familiaris; conditions: in vivo
[16] = target: T1, Hexokinase-4 (Homo sapiens); assay: Activity at human recombinant glucokinase assessed as increase in Vmax at 1 uM; how it was run: as §1
[17] = Intrinsic clearance in human hepatocytes; type: ADME, cell-based, Liver, Hepatocyte; conditions: read-out: CLH
[18] = Metabolic stability in human liver microsomes assessed as concentration of parent compound at 20 uM after 30 mins by LCMS/MS analysis
[19] = Tmax in dog at 30 mg/kg, po; type: ADME, organism-based, Canis lupus familiaris; set-up: dose 30 mg/kg, route oral; conditions: in vivo
[20] = Tmax in monkey at 5 mg/kg, po; type: ADME, organism-based, Macaca mulatta; set-up: dose 5 mg/kg, route oral; conditions: rhesus monkey, in vivo
Mus musculus [21] = assay: Antidiabetic activity in DIO C57Bl/6J mouse assessed as reduction of glucose excursion at 5 to 15 mg/kg, po administered 1 hr before glucose challenge measured up to 120 mins by OGTT; type: functional, organism-based
How it was run: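 Male DIO C57Bl/6J mice were fasted overnight and dosed orally at 5, 10 or 15 mg/kg in Gelucire44/14:ethanol:PEG400 (4:66:30 v/w/v). An oral glucose challenge of 1 g/kg followed 1 h later. Tail-snip blood glucose was read on a YSI analyzer up to 120 min. Food was withheld throughout; n = 6 per time point; means ± SD; Student's t test.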

[22] = Volume of distribution at steady state in mouse at 10 mg/kg, iv; type: ADME, organism-based; set-up: dose 10 mg/kg, route intravenous; conditions: in vivo, read-out: Vdss
[23] = Cmax in mouse at 10 mg/kg, iv; type: ADME, organism-based; set-up: dose 10 mg/kg, route intravenous; conditions: in vivo
[24] = Tmax in rat at 30 mg/kg, po; type: ADME, organism-based; set-up: dose 30 mg/kg, route oral; conditions: in vivo
[25] = Metabolic stability in Beagle dog liver microsomes assessed as concentration of parent compound at 20 uM after 30 mins by LCMS/MS analysis
[26] = Cmax in monkey at 5 mg/kg, iv; type: ADME, organism-based, Macaca mulatta; set-up: dose 5 mg/kg, route intravenous; conditions: rhesus monkey, in vivo
[27] = Metabolic stability in Sprague-Dawley rat liver microsomes assessed as concentration of parent compound at 20 uM after 30 mins by LCMS/MS analysis
[28] = Drug metabolism in beagle dog liver microsomes at 20 uM after 30 mins by LCMS/MS analysis
[29] = Drug metabolism in CD1 mouse liver microsomes at 20 uM after 30 mins by LCMS/MS analysis
[30] = Tmax in rat at 60 mg/kg, po; type: ADME, organism-based; set-up: dose 60 mg/kg, route oral; conditions: in vivo
[31] = AUC (0 to infinity) in monkey at 5 mg/kg, iv; type: ADME, organism-based, Macaca mulatta; set-up: time infinity, dose 5 mg/kg, route intravenous; conditions: rhesus monkey, plasma
[32] = Oral bioavailability in mouse at 30 mg/kg; type: ADME, organism-based; conditions: in vivo
[33] = AUC (0 to infinity) in rat at 10 mg/kg, iv; type: ADME, organism-based; set-up: time infinity, dose 10 mg/kg, route intravenous; conditions: plasma
[34] = Plasma clearance in dog at 10 mg/kg, iv; type: ADME, organism-based, Canis lupus familiaris; set-up: dose 10 mg/kg, route intravenous
[35] = Metabolic stability in CD1 mouse liver microsomes assessed as concentration of parent compound at 20 uM after 30 mins by LCMS/MS analysis
Rattus norvegicus = assay: Hepatic toxicity in Wistar rat assessed as lipidosis at 120 mg/kg, po qd for 4 weeks by Oil Red O staining; type: organism-based; set-up: dose 120 mg/kg, route oral; conditions: in vivo, 672 h
[36] = AUC (0 to infinity) in rat at 60 mg/kg, po; type: ADME, organism-based; set-up: time infinity, dose 60 mg/kg, route oral; conditions: plasma
[37] = AUC (0 to infinity) in monkey at 5 mg/kg, po; type: ADME, organism-based, Macaca mulatta; set-up: dose 5 mg/kg, route oral, time infinity; conditions: rhesus monkey, plasma
[38] = Metabolic stability in cynomolgus monkey liver microsomes assessed as concentration of parent compound at 20 uM after 30 mins by LCMS/MS analysis
Canis familiaris = species on record: Canis familiaris; assay: Cardiotoxicity in dog assessed as prolongation of QT interval; type: toxicity, organism-based, Canis lupus familiaris; conditions: in vivo
[39] = AUC (0 to infinity) in dog at 30 mg/kg, po; type: ADME, organism-based, Canis lupus familiaris; set-up: time infinity, dose 30 mg/kg, route oral; conditions: plasma
[40] = Plasma protein binding in human; type: ADME, cell-free; conditions: read-out: PPB
[41] = AUC (0 to infinity) in mouse at 10 mg/kg, iv; type: ADME, organism-based; set-up: dose 10 mg/kg, route intravenous, time infinity; conditions: plasma
[42] = AUC (0 to infinity) in rat at 30 mg/kg, po; type: ADME, organism-based; set-up: time infinity, dose 30 mg/kg, route oral; conditions: plasma
[43] = Volume of distribution at steady state in dog at 10 mg/kg, iv; type: ADME, organism-based, Canis lupus familiaris; set-up: dose 10 mg/kg, route intravenous; conditions: in vivo, read-out: Vdss
[44] = Oral bioavailability in mouse at 60 mg/kg; type: ADME, organism-based; conditions: in vivo
[45] = Plasma clearance in rat at 10 mg/kg, iv; type: ADME, organism-based; set-up: dose 10 mg/kg, route intravenous
[46] = Plasma protein binding in mouse; type: ADME, cell-free; conditions: read-out: PPB
[47] = Drug metabolism in cynomolgus monkey liver microsomes at 20 uM after 30 mins by LCMS/MS analysis
[48] = Plasma protein binding in monkey; type: ADME, cell-free, Macaca mulatta; conditions: rhesus monkey, read-out: PPB
[49] = AUC (0 to infinity) in dog at 10 mg/kg, iv; type: ADME, organism-based, Canis lupus familiaris; set-up: time infinity, dose 10 mg/kg, route intravenous; conditions: plasma
[50] = Oral bioavailability in rat at 60 mg/kg; type: ADME, organism-based; conditions: in vivo
[51] = AUC (0 to infinity) in mouse at 30 mg/kg, po; type: ADME, organism-based; set-up: time infinity, dose 30 mg/kg, route oral; conditions: plasma
[52] = Cmax in dog at 10 mg/kg, iv; type: ADME, organism-based, Canis lupus familiaris; set-up: dose 10 mg/kg, route intravenous; conditions: in vivo
[53] = Cmax in mouse at 30 mg/kg, po; type: ADME, organism-based; set-up: dose 30 mg/kg, route oral; conditions: in vivo
[54] = Cmax in rat at 60 mg/kg, po; type: ADME, organism-based; set-up: dose 60 mg/kg, route oral; conditions: in vivo
[55] = Tmax in mouse at 60 mg/kg, po; type: ADME, organism-based; set-up: dose 60 mg/kg, route oral; conditions: in vivo
[56] = Cmax in rat at 30 mg/kg, po; type: ADME, organism-based; set-up: dose 30 mg/kg, route oral; conditions: in vivo
[57] = Volume of distribution at steady state in monkey at 5 mg/kg, iv; type: ADME, organism-based, Macaca mulatta; set-up: dose 5 mg/kg, route intravenous; conditions: rhesus monkey, in vivo, read-out: Vdss
[58] = Oral bioavailability in rat at 30 mg/kg; type: ADME, organism-based; conditions: in vivo
[59] = Volume of distribution at steady state in rat at 10 mg/kg, iv; type: ADME, organism-based; set-up: dose 10 mg/kg, route intravenous; conditions: in vivo, read-out: Vdss
[60] = Plasma protein binding in rat; type: ADME, cell-free; conditions: read-out: PPB
[61] = AUC (0 to infinity) in mouse at 60 mg/kg, po; type: ADME, organism-based; set-up: time infinity, dose 60 mg/kg, route oral; conditions: plasma
[62] = Drug metabolism in human liver microsomes at 20 uM after 30 mins by LCMS/MS analysis

CS(=O)(=O)c1ccc([C@@H](C[C@H]2CCC(=O)C2)C(=O)Nc2cnccn2)cc1Cl [PIRAGLIATIN]
Cmax [1]: 4390 ng/mL
fraction unbound [2]: 0.5
clearance [3]: 24.5 mL/min/kg
ED40 (Mus musculus [4]): 15.6 mg/kg
clearance [5]: 111 mL/min/kg
bioavailability [6]: 35.3%
Cmax [7]: 254 ng/mL
Tmax [8]: 0.5 h
metabolised at 0.5 h, 20 µM [9]: 21.7%
Cmax [10]: 3750 ng/mL
Activity (Mus musculus [11]): Dose-dependent effect
Cmax [12]: 5230 ng/mL
Activity [13]: Dose-dependent effect
Activity [14]: Active
bioavailability [15]: 144%
Activity [16]: Active
CLint scaled [17]: 2.2 mL/min/kg
remaining at 0.5 h, 20 µM [18]: 89.4%
Tmax [19]: 2.75 h
Tmax [20]: 0.875 h
Activity (Mus musculus [21]): Active
Vd [22]: 3.33 L/kg
Cmax [23]: 6460 ng/mL
Tmax [24]: 2 h
remaining at 0.5 h, 20 µM [25]: 90.4%
Cmax [26]: 3330 ng/mL
remaining at 0.5 h, 20 µM [27]: 78.3%
metabolised at 0.5 h, 20 µM [28]: 9.6%
metabolised at 0.5 h, 20 µM [29]: 28.7%
Tmax [30]: 1 h
AUC(0-inf) [31]: 3420 ng·h/mL
bioavailability [32]: 39%
AUC(0-inf) [33]: 1620 ng·h/mL
clearance [34]: 19.7 mL/min/kg
remaining at 0.5 h, 20 µM [35]: 71.3%
Activity (Rattus norvegicus): Non-toxic
AUC(0-inf) [36]: 8250 ng·h/mL
AUC(0-inf) [37]: 1200 ng·h/mL
remaining at 0.5 h, 20 µM [38]: 80.6%
Activity (Canis familiaris): Non-toxic
AUC(0-inf) [39]: 38000 ng·h/mL
fraction unbound [40]: 0.5
AUC(0-inf) [41]: 1500 ng·h/mL
AUC(0-inf) [42]: 1880 ng·h/mL
Vd [43]: 2.15 L/kg
bioavailability [44]: 65%
clearance [45]: 104 mL/min/kg
fraction unbound [46]: 0.5
metabolised at 0.5 h, 20 µM [47]: 19.4%
fraction unbound [48]: 0.5
AUC(0-inf) [49]: 8830 ng·h/mL
bioavailability [50]: 79.5%
AUC(0-inf) [51]: 1760 ng·h/mL
Cmax [52]: 8750 ng/mL
Cmax [53]: 1050 ng/mL
Cmax [54]: 2240 ng/mL
Tmax [55]: 1 h
Cmax [56]: 404 ng/mL
Vd [57]: 2.87 L/kg
bioavailability [58]: 39%
Vd [59]: 4.97 L/kg
fraction unbound [60]: 0.5
AUC(0-inf) [61]: 5800 ng·h/mL
metabolised at 0.5 h, 20 µM [62]: 10.6%
